Data reported in PMC3988618 (Messenger (Los Angeles, Calif. : Print), 2012).

Columns and labels:
type 1 InsP3R (InsP3R1) = type 1 InsP3R (InsP3R1) (Mus musculus, UniProt P11881); assay: Inhibition of Ins; format: cell-based; conditions: for IC50: read-out: Ins P3R antagonism IC50 (inhibition of Ins(1,4,5)P3-induced Ca2+ release), permeabilized L15 fibroblasts overexpressing InsP3R1, Ca2+ release induced by 250 nM Ins(1,4,5)P3
Outline: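 Mouse InsP3R1-overexpressing L15 fibroblasts, confluent (days 6–8), saponin-permeabilized (40 μg ml−1, 10 min); stores loaded 45 min with 150 nM free 45Ca2+, ATP, NaN3, pH 6.8; 30 °C. Efflux with 1 mM EGTA plus 10 μM thapsigargin, sampled every 2 min; Ins(1,4,5)P3 given 2 min, compound 6 min around it. Release taken as fractional loss over basal leak; Hill fits; 3–4 experiments in duplicate.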

InsP3R [1] = conditions: bovine adrenal cortex microsomes; ref Poitras, 1993; cited from earlier work
InsP3R [2] = conditions: ref Vandeput, 2007; cited from earlier work
[3] = target: T1, human type I Ins(1,4,5)P3 5-phosphatase (Homo sapiens, UniProt Q14642); assay: Ins; format: biochemical; conditions: ratio of IC50 values
T1 sequence (Q14642 1-412): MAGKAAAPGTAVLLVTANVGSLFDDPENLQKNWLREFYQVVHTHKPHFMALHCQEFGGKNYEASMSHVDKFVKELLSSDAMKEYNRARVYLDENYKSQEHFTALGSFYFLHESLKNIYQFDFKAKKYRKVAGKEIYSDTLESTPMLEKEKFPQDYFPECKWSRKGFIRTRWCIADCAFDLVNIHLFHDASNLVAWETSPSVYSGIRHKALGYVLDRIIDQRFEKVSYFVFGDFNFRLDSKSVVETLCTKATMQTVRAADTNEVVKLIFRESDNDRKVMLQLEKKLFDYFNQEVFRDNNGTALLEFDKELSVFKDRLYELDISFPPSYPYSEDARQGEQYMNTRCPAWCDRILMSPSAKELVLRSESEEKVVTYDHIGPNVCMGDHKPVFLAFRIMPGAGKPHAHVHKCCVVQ
Outline: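 Recombinant human type I Ins(1,4,5)P3 5-phosphatase; inhibition by test compound read by malachite green phosphate detection with 1.0 μmol Ins(1,4,5)P3 substrate.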

Sequence of type 1 InsP3R (InsP3R1) (P11881 whole entry): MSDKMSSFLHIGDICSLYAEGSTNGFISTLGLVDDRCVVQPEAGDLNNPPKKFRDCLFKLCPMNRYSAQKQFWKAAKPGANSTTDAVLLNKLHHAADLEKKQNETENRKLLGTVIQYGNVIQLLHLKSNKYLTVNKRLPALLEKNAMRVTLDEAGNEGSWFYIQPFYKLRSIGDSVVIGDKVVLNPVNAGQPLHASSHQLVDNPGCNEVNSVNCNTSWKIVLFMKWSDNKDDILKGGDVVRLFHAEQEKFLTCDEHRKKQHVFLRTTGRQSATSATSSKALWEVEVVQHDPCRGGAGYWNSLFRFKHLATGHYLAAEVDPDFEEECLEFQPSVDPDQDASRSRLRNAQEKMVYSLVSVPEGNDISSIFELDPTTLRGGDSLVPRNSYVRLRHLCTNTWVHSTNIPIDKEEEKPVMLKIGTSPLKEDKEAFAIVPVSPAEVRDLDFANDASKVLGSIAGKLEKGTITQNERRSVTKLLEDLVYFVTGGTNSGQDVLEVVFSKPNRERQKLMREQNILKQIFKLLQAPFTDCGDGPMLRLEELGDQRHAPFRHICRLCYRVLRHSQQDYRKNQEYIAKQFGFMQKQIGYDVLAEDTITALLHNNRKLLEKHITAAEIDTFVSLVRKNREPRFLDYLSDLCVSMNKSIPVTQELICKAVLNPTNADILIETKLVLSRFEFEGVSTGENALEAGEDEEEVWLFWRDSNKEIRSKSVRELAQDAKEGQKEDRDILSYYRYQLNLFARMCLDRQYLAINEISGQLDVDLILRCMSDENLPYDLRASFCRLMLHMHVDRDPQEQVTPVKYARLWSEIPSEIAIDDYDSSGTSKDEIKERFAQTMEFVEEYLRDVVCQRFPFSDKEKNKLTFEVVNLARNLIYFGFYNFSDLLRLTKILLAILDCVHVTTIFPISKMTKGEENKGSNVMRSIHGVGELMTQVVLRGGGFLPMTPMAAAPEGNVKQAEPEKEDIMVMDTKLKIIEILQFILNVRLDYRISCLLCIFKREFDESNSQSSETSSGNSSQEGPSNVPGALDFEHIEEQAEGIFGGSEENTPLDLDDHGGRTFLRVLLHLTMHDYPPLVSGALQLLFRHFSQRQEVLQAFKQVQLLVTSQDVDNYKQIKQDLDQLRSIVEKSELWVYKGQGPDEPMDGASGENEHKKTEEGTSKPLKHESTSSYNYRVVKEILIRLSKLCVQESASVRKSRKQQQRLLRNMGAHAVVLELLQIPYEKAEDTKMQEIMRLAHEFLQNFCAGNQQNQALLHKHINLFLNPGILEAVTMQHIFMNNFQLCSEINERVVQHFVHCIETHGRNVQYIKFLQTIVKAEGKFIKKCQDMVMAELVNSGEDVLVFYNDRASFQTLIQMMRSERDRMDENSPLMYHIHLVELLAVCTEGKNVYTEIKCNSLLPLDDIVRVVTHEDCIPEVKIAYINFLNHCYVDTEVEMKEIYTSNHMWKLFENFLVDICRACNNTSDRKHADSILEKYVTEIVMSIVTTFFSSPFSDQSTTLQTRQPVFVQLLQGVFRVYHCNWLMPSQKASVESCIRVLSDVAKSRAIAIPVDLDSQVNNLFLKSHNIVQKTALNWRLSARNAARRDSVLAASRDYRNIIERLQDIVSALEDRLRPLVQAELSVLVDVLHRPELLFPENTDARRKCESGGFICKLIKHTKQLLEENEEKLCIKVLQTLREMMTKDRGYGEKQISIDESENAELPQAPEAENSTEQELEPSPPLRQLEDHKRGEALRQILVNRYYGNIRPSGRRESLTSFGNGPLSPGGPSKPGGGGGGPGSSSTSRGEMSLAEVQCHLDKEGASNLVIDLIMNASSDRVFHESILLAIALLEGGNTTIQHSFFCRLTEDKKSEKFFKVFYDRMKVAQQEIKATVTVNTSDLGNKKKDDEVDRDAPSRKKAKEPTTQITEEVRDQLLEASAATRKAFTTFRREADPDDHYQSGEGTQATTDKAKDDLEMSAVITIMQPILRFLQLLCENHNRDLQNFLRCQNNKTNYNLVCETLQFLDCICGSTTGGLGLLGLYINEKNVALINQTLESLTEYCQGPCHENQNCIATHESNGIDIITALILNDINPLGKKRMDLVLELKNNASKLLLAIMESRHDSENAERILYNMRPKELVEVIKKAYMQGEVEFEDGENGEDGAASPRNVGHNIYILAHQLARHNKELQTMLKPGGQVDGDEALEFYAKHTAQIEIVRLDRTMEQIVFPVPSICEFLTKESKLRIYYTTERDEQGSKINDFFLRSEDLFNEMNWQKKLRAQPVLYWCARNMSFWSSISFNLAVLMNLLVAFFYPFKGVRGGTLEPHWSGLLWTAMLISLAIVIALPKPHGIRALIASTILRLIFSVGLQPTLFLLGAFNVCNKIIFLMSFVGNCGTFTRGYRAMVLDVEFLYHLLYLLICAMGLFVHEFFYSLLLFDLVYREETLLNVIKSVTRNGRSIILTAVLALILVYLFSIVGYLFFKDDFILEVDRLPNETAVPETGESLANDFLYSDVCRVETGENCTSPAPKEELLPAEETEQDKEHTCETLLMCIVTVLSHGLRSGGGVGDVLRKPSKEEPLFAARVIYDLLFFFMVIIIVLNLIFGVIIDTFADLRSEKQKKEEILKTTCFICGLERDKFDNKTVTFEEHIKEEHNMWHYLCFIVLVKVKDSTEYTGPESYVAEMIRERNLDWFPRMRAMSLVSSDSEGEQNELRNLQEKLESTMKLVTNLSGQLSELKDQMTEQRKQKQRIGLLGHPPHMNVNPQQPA

O=P(O)(O)O[C@@H]1[C@H](O)[C@H](O)[C@@H](OP(=O)(O)O)[C@H](OP(=O)(O)O)[C@H]1O [Compound 1, Myo-inositol 1,4,5-trisphosphate, reference compound]
Kd (type 1 InsP3R (InsP3R1); read-out: apparent Kd for Ins(1,4,5)P3 at the receptor, absence of (8), Lineweaver-Burk plot of Ca2+ release): 400 nM

O=P(O)(O)Oc1ccc(OP(=O)(O)O)c(OP(=O)(O)O)c1 [Compound 2, Benzene 1,2,4-trisphosphate]
Blocking of [3H]Ins(1,4,5)P3 binding, fold weaker than Ins(1,4,5)P3 (InsP3R [1]): ~10,000 fold

O=P(O)(O)Oc1cc(OP(=O)(O)O)cc(-c2c(OP(=O)(O)O)cc(OP(=O)(O)O)cc2OP(=O)(O)O)c1 [Compound 4, biphenyl 2,3′,4,5′,6-pentakisphosphate, reference compound]
IC50 (type 1 InsP3R (InsP3R1)): 417 nM | IC50 as Ins(1,4,5)P3 receptor antagonist (InsP3R [2]): low micromolar range

O=P(O)(O)Oc1cc(OP(=O)(O)O)c(-c2cc(OP(=O)(O)O)c(OP(=O)(O)O)cc2OP(=O)(O)O)cc1OP(=O)(O)O [Compound 8, 2,2′,4,4′,5,5′-Biphenylhexakisphosphate]
Mode of inhibition at the InsP3R (type 1 InsP3R (InsP3R1); 200 nM compound at various Ins(1,4,5)P3 concentrations, Lineweaver-Burk plot): competitive inhibitor | Effect on Ins(1,4,5)P3-induced Ca2+ release (type 1 InsP3R (InsP3R1); 200 nM compound, low (0.1 μM) Ins(1,4,5)P3, not at high (3 μM) Ins(1,4,5)P3): strongly inhibited | IC50 (type 1 InsP3R (InsP3R1)): 187 nM | 5-phosphatase inhibition, fold more potent than (10) [3]: ≥ 20 fold | 5-phosphatase inhibition, times better than (4) [3]: ~4 times

O=P(O)(O)Oc1cc(OP(=O)(O)O)c(OP(=O)(O)O)cc1OCCOc1cc(OP(=O)(O)O)c(OP(=O)(O)O)cc1OP(=O)(O)O [Compound 9]
IC50 (type 1 InsP3R (InsP3R1)): 380 nM | 5-phosphatase inhibition, fold weaker than (8) [3]: 7 fold

O=P(O)(O)Oc1ccc(OCCOc2ccc(OP(=O)(O)O)c(OP(=O)(O)O)c2)cc1OP(=O)(O)O [Compound 10]
IC50 (type 1 InsP3R (InsP3R1)): > 5000 nM | Inhibition of Ca2+ release (type 1 InsP3R (InsP3R1); up to 10 μM compound, 250 nM Ins(1,4,5)P3): ineffective
